In ChEMBL document CHEMBL3352559, “Synthesis and pharmacological investigation of aralkyl diamine derivatives as potential triple reuptake inhibitors” (Eur J Med Chem, 2014):
pIC50: −log10 of the molar value.

Key:
[1] = system: Salmonella typhimurium; test: Mutagenic activity in Salmonella typhimurium TA98 assessed as number of reversion mutation at 3 ug/plate; type: toxicity, organism-based; conditions: salmonella enterica subsp. enterica serovar typhimurium
How it was run: (§1)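 Ames reversion test in Salmonella typhimurium TA98 and TA100, with and without rat liver S9 metabolic activation. Compound was dissolved in DMSO and added at 3–5000 μg/plate. Each dose, vehicle and positive control was plated in triplicate, and revertant colonies were counted.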

[2] = system: Salmonella typhimurium; test: Mutagenic activity in Salmonella typhimurium TA98 assessed as number of reversion mutation at 30 ug/plate; type: toxicity, organism-based; conditions: salmonella enterica subsp. enterica serovar typhimurium; how it was run: as §1
[3] = system: Salmonella typhimurium; test: Mutagenic activity in Salmonella typhimurium TA98 assessed as number of reversion mutation at 100 ug/plate; type: toxicity, organism-based; conditions: salmonella enterica subsp. enterica serovar typhimurium; how it was run: as §1
[4] = biological target: Sodium-dependent noradrenaline transporter (Homo sapiens, UniProt P23975); test: Inhibition of [3H]-NE uptake in human norepinephrine transporter expressed in HEK293 cells by scintillation counting; type: cell-based
Chain of Sodium-dependent noradrenaline transporter (P23975 whole entry): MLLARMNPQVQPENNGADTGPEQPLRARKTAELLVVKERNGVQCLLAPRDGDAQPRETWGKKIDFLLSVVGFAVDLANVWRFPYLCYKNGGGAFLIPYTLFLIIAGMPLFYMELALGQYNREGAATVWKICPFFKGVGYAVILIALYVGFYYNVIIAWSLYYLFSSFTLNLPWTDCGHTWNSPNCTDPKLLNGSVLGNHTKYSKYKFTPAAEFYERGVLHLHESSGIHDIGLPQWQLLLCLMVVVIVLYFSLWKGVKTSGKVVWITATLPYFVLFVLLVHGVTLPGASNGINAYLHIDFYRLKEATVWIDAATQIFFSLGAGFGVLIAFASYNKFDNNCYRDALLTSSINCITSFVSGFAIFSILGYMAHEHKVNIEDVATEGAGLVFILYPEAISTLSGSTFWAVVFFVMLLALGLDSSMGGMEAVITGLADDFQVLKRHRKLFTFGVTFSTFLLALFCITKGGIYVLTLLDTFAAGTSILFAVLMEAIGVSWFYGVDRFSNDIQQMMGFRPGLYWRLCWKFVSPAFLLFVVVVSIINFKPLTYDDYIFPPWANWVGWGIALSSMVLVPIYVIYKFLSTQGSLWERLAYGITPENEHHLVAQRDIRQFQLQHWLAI

[5] = system: Salmonella typhimurium; test: Mutagenic activity in Salmonella typhimurium TA100 assessed as number of reversion mutation at 1000 ug/plate; type: toxicity, organism-based; conditions: salmonella enterica subsp. enterica serovar typhimurium; how it was run: as §1
[6] = system: Rattus norvegicus; test: Antidepressant activity in rat assessed as reduction in immobility time at 5 mg/kg, po by forced swimming test relative to control; type: functional
How it was run: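 Male rats dosed orally at 5, 10 or 20 mg/kg alongside vehicle and venlafaxine 30 mg/kg PO groups. 1 h post-dose, each rat placed in a glass cylinder (40 cm × 18 cm) holding 15 cm of 25 ± 1 °C water. Immobility time recorded over a 6 min trial; significant main effects followed by post hoc Fisher's test.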

[7] = AUC (0 to time) in Sprague-Dawley rat at 2 mg/kg, po; type: ADME, organism-based; design: dose 2 mg/kg, route oral; conditions: plasma
How it was run: (§2)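 Male SD rats, fasted overnight until 6 h post-dose. PO group received single 2 mg/kg with heparinized blood sampled at 5, 15, 30 min, 1, 2, 4, 8, 24 h. IV group received single 0.5 mg/kg via femoral vein with sampling at 5, 15, 30 min, 1, 2, 4 h. Plasma stored at -40 °C, quantified by LC/MS/MS; 24 rats per group.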

[8] = Apparent volume of distribution during terminal phase in Sprague-Dawley rat at 2 mg/kg, po; type: ADME, organism-based; design: dose 2 mg/kg, route oral; conditions: in vivo, read-out: Vz/F; how it was run: as §2
[9] = system: Rattus norvegicus; test: Apparent volume of distribution during terminal phase in Sprague-Dawley rat at 0.5 mg/kg, iv; type: ADME, organism-based; design: dose 0.5 mg/kg, route intravenous; conditions: in vivo; how it was run: as §2
[10] = Elimination half life in Sprague-Dawley rat at 2 mg/kg, po; type: ADME, organism-based; design: dose 2 mg/kg, route oral; conditions: in vivo, read-out: beta t1/2 (converted)
[11] = Elimination half life in Sprague-Dawley rat at 0.5 mg/kg, iv; type: ADME, organism-based; design: dose 0.5 mg/kg, route intravenous; conditions: in vivo, read-out: beta t1/2 (converted)
How it was run: (§3)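 Male SD rats, fasted overnight until 6 h post-dose; single 0.5 mg/kg femoral-vein injection; blood drawn into heparin at 5, 15, 30 min, 1, 2 and 4 h; plasma stored at -40 °C; drug levels by LC/MS/MS; noncompartmental parameters.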

[12] = Cmax in Sprague-Dawley rat at 0.5 mg/kg, iv; type: ADME, organism-based; design: dose 0.5 mg/kg, route intravenous; conditions: in vivo; how it was run: as §2
[13] = Drug uptake in Sprague-Dawley rat plasma at 0.5 mg/kg iv after 0.08 hrs; type: ADME, organism-based; design: dose 0.5 mg/kg, route intravenous; how it was run: as §3
[14] = Drug uptake in Sprague-Dawley rat brain at 0.5 mg/kg iv after 4 hrs; type: ADME, organism-based; design: dose 0.5 mg/kg, route intravenous; conditions: read-out: Drug uptake
[15] = Ratio of drug level in Sprague-Dawley rat brain to plasma at 0.5 mg/kg iv after 0.08 hrs; type: ADME, organism-based; design: dose 0.5 mg/kg, route intravenous; conditions: read-out: BPR
[16] = biological target: Adenosine receptor A1 (Homo sapiens) (UniProt P30542); test: Displacement of [3H]-DPCPX from human adenosine A1 receptor at 10 uM relative to control
Chain of Adenosine receptor A1 (Homo sapiens) (P30542 whole entry): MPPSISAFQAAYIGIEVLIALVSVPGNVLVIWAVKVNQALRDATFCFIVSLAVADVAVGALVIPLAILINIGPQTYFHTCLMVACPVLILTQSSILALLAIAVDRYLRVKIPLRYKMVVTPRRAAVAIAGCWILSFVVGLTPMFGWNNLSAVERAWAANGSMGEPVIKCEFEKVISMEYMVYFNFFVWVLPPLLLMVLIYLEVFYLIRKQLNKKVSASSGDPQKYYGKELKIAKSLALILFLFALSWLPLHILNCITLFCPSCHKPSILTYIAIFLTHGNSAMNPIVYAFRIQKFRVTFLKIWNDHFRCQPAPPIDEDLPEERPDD
How it was run: (§4)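 Outsourced CNS panel of 55 receptor binding assays run by Cerep. Compound tested at 10 μM, the default primary-binding concentration, with inhibition expressed relative to control. Inhibition above 50% taken as a significant effect.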

[17] = biological target: Melanocortin receptor 4 (Homo sapiens) (UniProt P32245); test: Displacement of [125I] NDP-alpha-MSH from human MC4 receptor at 10 uM relative to control; how it was run: as §4
Chain of Melanocortin receptor 4 (Homo sapiens) (P32245 whole entry): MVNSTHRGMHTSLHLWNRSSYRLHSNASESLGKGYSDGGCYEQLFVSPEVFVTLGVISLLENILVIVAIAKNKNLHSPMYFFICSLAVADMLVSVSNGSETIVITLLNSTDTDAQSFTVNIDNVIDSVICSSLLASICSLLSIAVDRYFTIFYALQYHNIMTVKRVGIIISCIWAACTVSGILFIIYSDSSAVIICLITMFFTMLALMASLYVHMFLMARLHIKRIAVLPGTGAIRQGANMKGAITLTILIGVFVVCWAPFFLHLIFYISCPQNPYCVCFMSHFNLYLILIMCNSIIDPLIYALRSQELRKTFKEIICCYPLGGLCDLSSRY

[18] = biological target: Melatonin receptor type 1A (Homo sapiens) (UniProt P48039); test: Displacement of 2-[125I]iodomelatonin from human melatonin MT1 receptor at 10 uM relative to control; how it was run: as §4
[19] = biological target: Muscarinic acetylcholine receptor M2 (Homo sapiens) (UniProt P08172); test: Displacement of [3H]AF-DX 384 from human muscarinic M2 receptor at 10 uM relative to control; how it was run: as §4
Chain of Muscarinic acetylcholine receptor M2 (Homo sapiens) (P08172 whole entry): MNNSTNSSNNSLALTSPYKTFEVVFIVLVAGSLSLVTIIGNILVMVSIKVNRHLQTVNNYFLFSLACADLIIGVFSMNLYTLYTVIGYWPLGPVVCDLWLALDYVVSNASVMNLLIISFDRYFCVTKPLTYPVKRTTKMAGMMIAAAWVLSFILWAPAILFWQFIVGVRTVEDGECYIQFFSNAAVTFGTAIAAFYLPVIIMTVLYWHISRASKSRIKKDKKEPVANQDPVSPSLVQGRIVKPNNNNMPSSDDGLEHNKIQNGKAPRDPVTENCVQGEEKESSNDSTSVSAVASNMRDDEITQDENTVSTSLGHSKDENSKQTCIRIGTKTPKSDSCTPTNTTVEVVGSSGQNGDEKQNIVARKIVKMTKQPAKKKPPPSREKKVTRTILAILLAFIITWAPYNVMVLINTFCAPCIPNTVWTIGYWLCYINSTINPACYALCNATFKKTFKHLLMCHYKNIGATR

[20] = biological target: Nociceptin receptor (Homo sapiens) (UniProt P41146); test: Displacement of [3H] nociceptin from human ORL1 receptor at 10 uM relative to control; how it was run: as §4
Chain of Nociceptin receptor (Homo sapiens) (P41146 whole entry): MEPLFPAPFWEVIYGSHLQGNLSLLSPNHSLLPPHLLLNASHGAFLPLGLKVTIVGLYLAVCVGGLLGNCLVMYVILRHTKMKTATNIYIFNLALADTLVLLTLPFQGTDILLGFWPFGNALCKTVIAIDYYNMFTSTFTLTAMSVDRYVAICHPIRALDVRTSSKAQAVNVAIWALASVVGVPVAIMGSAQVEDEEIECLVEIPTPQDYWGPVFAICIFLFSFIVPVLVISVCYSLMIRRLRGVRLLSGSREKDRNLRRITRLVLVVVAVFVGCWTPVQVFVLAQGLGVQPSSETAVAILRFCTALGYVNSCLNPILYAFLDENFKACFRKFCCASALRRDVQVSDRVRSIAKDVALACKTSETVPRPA

[21] = biological target: Prostaglandin E2 receptor EP4 subtype (Homo sapiens) (UniProt P35408); test: Displacement of [3H]PGE2 from human EP4 receptor at 10 uM relative to control; how it was run: as §4
Chain of Prostaglandin E2 receptor EP4 subtype (Homo sapiens) (P35408 whole entry): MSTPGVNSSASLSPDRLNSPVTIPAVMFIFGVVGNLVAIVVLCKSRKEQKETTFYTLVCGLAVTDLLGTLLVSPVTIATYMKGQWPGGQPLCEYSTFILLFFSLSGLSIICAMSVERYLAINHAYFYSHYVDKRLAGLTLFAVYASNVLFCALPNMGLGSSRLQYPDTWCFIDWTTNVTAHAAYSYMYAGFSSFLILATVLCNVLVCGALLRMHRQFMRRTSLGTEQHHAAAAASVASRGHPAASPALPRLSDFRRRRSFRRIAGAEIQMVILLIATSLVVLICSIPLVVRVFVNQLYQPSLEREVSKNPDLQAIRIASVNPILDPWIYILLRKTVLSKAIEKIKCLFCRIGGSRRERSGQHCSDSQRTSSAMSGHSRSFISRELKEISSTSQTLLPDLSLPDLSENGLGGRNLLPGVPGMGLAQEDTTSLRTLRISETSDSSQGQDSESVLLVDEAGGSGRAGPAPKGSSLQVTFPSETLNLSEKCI

[22] = biological target: 5-hydroxytryptamine receptor 1A (Homo sapiens) (UniProt P08908); test: Displacement of [3H]OHDPAT from human 5-HT1A receptor at 10 uM relative to control; how it was run: as §4
[23] = biological target: 5-hydroxytryptamine receptor 2A (Homo sapiens) (UniProt P28223); test: Displacement of [3H]ketanserin from human 5-HT2A receptor at 10 uM relative to control
Chain of 5-hydroxytryptamine receptor 2A (Homo sapiens) (P28223 whole entry): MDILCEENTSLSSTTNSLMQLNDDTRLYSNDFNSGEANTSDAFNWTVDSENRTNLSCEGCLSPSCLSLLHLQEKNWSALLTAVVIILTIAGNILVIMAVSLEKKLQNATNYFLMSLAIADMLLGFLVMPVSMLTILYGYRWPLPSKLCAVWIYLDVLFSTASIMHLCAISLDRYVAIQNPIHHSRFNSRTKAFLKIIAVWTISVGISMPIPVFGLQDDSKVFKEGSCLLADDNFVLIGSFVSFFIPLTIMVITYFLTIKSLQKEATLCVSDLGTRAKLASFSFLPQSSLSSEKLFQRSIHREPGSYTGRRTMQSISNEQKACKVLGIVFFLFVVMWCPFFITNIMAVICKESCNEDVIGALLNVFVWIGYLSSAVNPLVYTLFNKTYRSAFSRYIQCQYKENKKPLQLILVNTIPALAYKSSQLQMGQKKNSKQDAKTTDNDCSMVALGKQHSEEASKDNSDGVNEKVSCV
How it was run: (§5)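 Outsourced CNS receptor panel (55 binding assays); compound tested at 10 μM in primary radioligand binding; specific binding inhibition expressed relative to control, with >50% inhibition taken as a significant effect.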

[24] = biological target: 5-hydroxytryptamine receptor 2B (Homo sapiens) (UniProt P41595); test: Displacement of [125I] (+/-)DOI from human 5-HT2B receptor at 10 uM relative to control; how it was run: as §4
Chain of 5-hydroxytryptamine receptor 2B (Homo sapiens) (P41595 whole entry): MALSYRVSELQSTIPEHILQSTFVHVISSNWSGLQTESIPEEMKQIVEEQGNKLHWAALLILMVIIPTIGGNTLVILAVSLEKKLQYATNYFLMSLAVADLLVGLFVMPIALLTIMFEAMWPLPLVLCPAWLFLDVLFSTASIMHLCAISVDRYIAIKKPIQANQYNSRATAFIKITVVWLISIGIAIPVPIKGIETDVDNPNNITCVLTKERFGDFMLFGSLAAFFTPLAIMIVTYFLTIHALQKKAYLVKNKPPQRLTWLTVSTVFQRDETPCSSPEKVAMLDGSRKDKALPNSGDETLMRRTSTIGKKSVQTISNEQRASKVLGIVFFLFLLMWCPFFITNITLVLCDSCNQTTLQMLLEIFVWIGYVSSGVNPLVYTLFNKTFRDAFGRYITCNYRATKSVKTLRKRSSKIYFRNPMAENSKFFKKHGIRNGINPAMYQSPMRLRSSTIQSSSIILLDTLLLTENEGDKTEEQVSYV

[25] = biological target: 5-hydroxytryptamine receptor 6 (Homo sapiens) (UniProt P50406); test: Displacement of [3H]LSD from human 5-HT6 receptor at 10 uM relative to control; how it was run: as §4
Chain of 5-hydroxytryptamine receptor 6 (Homo sapiens) (P50406 whole entry): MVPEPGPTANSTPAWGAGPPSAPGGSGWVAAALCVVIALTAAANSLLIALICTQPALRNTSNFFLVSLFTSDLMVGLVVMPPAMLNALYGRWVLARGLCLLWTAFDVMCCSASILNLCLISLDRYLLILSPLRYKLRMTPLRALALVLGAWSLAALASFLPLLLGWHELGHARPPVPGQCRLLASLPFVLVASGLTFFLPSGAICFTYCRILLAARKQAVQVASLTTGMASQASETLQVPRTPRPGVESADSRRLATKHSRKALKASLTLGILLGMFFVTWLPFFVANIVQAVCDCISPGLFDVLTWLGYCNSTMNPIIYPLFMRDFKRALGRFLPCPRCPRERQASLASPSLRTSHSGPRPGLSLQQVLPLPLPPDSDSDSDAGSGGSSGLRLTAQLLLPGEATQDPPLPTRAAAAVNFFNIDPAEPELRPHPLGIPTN

[26] = biological target: Somatostatin receptor (Homo sapiens) (UniProt P35346+P30874+P31391+P30872+P32745); test: Displacement of [125ITyr11- somatostatin-14 from sst receptor (unknown origin) at 10 uM relative to control; type: protein assay; how it was run: as §4
[27] = biological target: Vasoactive intestinal polypeptide receptor 1 (Homo sapiens) (UniProt P32241); test: Displacement of [125I]VIP from human VPAC1 receptor at 10 uM relative to control; how it was run: as §4
Chain of Vasoactive intestinal polypeptide receptor 1 (Homo sapiens) (P32241 whole entry): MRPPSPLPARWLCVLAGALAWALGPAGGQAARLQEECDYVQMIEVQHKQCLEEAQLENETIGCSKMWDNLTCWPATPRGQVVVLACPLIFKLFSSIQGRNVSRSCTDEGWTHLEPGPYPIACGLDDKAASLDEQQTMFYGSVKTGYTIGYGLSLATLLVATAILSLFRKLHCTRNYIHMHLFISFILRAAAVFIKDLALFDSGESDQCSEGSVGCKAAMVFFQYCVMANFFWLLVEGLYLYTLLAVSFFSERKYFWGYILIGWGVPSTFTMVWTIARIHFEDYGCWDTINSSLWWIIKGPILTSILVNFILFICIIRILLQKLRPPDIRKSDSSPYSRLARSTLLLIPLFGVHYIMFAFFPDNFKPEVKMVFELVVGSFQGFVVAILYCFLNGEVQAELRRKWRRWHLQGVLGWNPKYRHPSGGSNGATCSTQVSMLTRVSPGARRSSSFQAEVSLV

[28] = biological target: 5-hydroxytryptamine receptor 3A (Homo sapiens) (UniProt P46098); test: Inhibition of human 5HT3 at 10 uM by […] binding assay relative to control; how it was run: as §5
Chain of 5-hydroxytryptamine receptor 3A (Homo sapiens) (P46098 whole entry): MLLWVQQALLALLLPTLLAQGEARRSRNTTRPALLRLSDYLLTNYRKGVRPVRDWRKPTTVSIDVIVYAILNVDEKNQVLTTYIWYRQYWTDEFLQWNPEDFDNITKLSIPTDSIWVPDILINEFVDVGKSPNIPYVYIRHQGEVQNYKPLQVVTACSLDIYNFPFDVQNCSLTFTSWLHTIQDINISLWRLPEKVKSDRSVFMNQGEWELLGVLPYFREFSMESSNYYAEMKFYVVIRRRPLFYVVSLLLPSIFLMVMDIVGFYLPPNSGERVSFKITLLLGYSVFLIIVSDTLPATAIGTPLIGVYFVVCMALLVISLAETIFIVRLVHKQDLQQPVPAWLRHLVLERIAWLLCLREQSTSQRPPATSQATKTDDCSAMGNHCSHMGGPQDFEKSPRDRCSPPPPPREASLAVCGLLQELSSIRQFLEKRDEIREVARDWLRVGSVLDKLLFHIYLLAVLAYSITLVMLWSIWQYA

[29] = biological target: L-type calcium channel, verapamil binding site (Homo sapiens, UniProt O60840+Q01668+Q13698+Q13936); test: Inhibition of human L-type calcium channel verapamil binding site at 10 uM by [3H]D88 binding assay relative to control; how it was run: as §5
[30] = Clearance in Sprague-Dawley rat at 0.5 mg/kg, iv; conditions: in vivo
[31] = Drug uptake in Sprague-Dawley rat brain at 0.5 mg/kg ip after 1 hrs
[32] = Drug uptake in Sprague-Dawley rat brain at 0.5 mg/kg ip after 0.50 hrs

CN(C)CCC(c1ccc(Cl)c(Cl)c1)N1CCOCC1 (configuration not stated) gave an Activity [1] of 33, an Activity [2] of 36 and an Activity [3] of 41. For the same molecule, the pIC50 [4] was 6.32, the Activity [5] was 87 and the inhibition in vivo at 5 mg/kg [6] was 31%. It also gave an AUC [7] of 61 ng·h/mL, a Vd/F [8] of 164 L/kg and a Vz/F [9] of 8.3 L/kg. For the same molecule, the half-life [10] was 4.5 h, the half-life [11] was 1 h and the Cmax [12] was 48.5 ng/mL. The concentration at 0.08 h [13] was 48.5 ng/mL, the concentration at 4 h [14] was 42.2 ng/mL and the Kp at 0.08 h [15] was 23.1. It also gave an inhibition [16] of 8.7%, an inhibition [17] of 0.8% and an inhibition [18] of -7.1%. It also gave an inhibition [19] of 17.7%, an inhibition [20] of 0.9% and an inhibition [21] of -1.2%. The inhibition [22] was -0.8%, the inhibition [23] was 32.1% and the inhibition [24] was 19.2%. For the same molecule, the inhibition [25] was 2.4%, the inhibition [26] was 3.2% and the inhibition [27] was 2.2%. The inhibition [28] was -5.2%, the inhibition at 10 µM [29] was 41.8% and the clearance [30] was 100 mL/min/kg. For the same molecule, the concentration at 1 h [31] was 425 ng/mL and the concentration at 0.5 h [32] was 549 ng/mL.
